The values below come from ChEMBL document CHEMBL1128337, “Synthesis and cytotoxic activity of 6-vinyl- and 6-ethynyluridine and 8-vinyl-and 8-ethynyladenosine” (J Med Chem, 1995).

Holding throughout (type): functional, cell-based
One experiment deals with FM3A. Nature of the experiment: Compound was tested for the inhibition of murine mammary carcinoma FM3A cell proliferation. The note with it: Mus musculus. An outline of the steps: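 FM3A cells in Eagle's minimal essential medium with 10% fetal calf serum, 2 mM L-glutamine, 0.075% NaHCO3. Seeded 5 × 10⁴ cells/well (200 μL) with varying compound concentrations and incubated 48 h at 37 °C, humidified CO2 atmosphere. Cell number from Coulter counter. IC50 = concentration reducing viable cells by 50%.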

The subject of another experiment is L1210. The experiment can be described thus: Compound was tested for the inhibition of murine leukemia L1210 cell proliferation. To be noted: Mus musculus. An outline of the steps:
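L1210 cells maintained in Eagle's minimal essential medium with 10% fetal calf serum, 2 mM L-glutamine, 0.075% NaHCO3. Exposed to varying compound concentrations at 5 × 10⁴ cells/well (200 μL) and grown 48 h at 37 °C, humidified CO2 atmosphere. Counted with Coulter counter. IC50 = concentration reducing viable cells by 50%. Means of at least two or three independent experiments.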

In a further experiment the test system is MT4. The experiment can be described thus: Compound was tested for the inhibition of human T-lymphoblast MT-4 cell proliferation. The method in brief:
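MT-4 cells grown in RPMI-1640 with 10% fetal calf serum, 2 mM L-glutamine, 0.075% NaHCO3. Seeded at 6.25 × 10⁴ cells/well with varying compound concentrations and cultured 120 h at 37 °C, humidified CO2 atmosphere. Viable cells counted by trypan blue staining under microscope. IC50 = concentration reducing viable cell number by 50%. Means of at least two or three independent experiments.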

A further experiment has as its system MOLT-4F. Nature of the experiment: Compound was tested for the inhibition of human T-lymphoblast Molt/4F cell proliferation. The method in brief:
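Molt/4F cells in RPMI-1640 with 10% fetal calf serum, 2 mM L-glutamine, 0.075% NaHCO3. Plated at 6.25 × 10⁴ cells/well across varying compound concentrations and grown 72 h at 37 °C, humidified CO2 atmosphere. Cells counted with Coulter counter. IC50 = concentration reducing viable cell number by 50%. Means of at least two or three independent experiments.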

One may read the IC50 as the midpoint of a concentration-inhibition curve. Low readings indicate higher potency, high ones lower potency.

As to `C=Cc1nc2c(N)ncnc2n1[C@@H]1O[C@H](CO)[C@@H](O)[C@H]1O`, the IC50 in the experiment with FM3A turned out to be 145 µM; in the experiment with L1210, 190 µM; in the experiment on MT4, 15 µM; in the experiment with MOLT-4F it was 6.5 µM.

Turning to `C#Cc1nc2c(N)ncnc2n1[C@@H]1O[C@H](CO)[C@@H](O)[C@H]1O`, the IC50 with FM3A was 27 µM; in the experiment with L1210, 54 µM; in the experiment with MT4, 22 µM; with MOLT-4F it was 25 µM.

With `C#Cc1cc(=O)[nH]c(=O)n1C1O[C@H](CO)[C@@H](O)[C@H]1O` (stereo partly specified), the IC50 with FM3A was more than 372 µM; in the experiment on L1210, more than 372 µM; with MT4, 286 µM; in the experiment with MOLT-4F it was more than 372 µM.

Turning to `C=Cc1cc(=O)[nH]c(=O)n1C1O[C@H](CO)[C@@H](O)[C@H]1O` (stereo partly specified), the half-maximal inhibitory concentration (IC50) with FM3A is 24 µM; in the experiment on L1210 it was 21 µM; with MT4 it was 11 µM; in the experiment on MOLT-4F, 14 µM.
